Results from ChEMBL document CHEMBL2062435, “Synthesis and in vitro antibacterial activity of gemifloxacin derivatives containing a substituted benzyloxime moiety” (2012).

Tests used:
Type in all cases: functional
Staphylococcus aureus [1] = experiment: Antimicrobial activity against Staphylococcus aureus ATCC […] after 18-24 hrs by two-fold serial dilution method
How it was run: (§1)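 Agar-medium twofold serial dilution against Gram-positive and Gram-negative strains; MIC taken as the lowest compound concentration giving complete inhibition of bacterial growth after incubation at 35 °C for 18-24 h.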

Staphylococcus aureus [2] = experiment: Antimicrobial activity against extended spectrum beta-lactamases-producing methicillin-resistant Staphylococcus aureus 10-11 after 18-24 hrs by two-fold serial dilution method
How it was run: (§2)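 Agar twofold serial dilution MIC against clinical isolates. MIC was taken as the lowest concentration giving complete inhibition of bacterial growth after incubation at 35 °C for 18-24 h.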

Staphylococcus aureus [3] = experiment: Antimicrobial activity against extended spectrum beta-lactamases-producing methicillin-resistant Staphylococcus aureus 10-15 after 18-24 hrs by two-fold serial dilution method; how it was run: as §2
Staphylococcus aureus [4] = experiment: Antimicrobial activity against extended spectrum beta-lactamases-producing methicillin-sensitive Staphylococcus aureus 10-13 after 18-24 hrs by two-fold serial dilution method; how it was run: as §1
Staphylococcus aureus [5] = experiment: Antimicrobial activity against extended spectrum beta-lactamases-producing methicillin-sensitive Staphylococcus aureus 10-14 after 18-24 hrs by two-fold serial dilution method; how it was run: as §1
[6] = test system: Staphylococcus epidermidis; experiment: Antimicrobial activity against extended spectrum beta-lactamases-producing methicillin-resistant Staphylococcus epidermidis 10-10 after 18-24 hrs by two-fold serial dilution method; how it was run: as §2
[7] = test system: Staphylococcus epidermidis; experiment: Antimicrobial activity against extended spectrum beta-lactamases-producing methicillin-resistant Staphylococcus epidermidis 10-13 after 18-24 hrs by two-fold serial dilution method; how it was run: as §2
[8] = test system: Staphylococcus epidermidis; experiment: Antimicrobial activity against extended spectrum beta-lactamases-producing methicillin-sensitive Staphylococcus epidermidis 10-11 after 18-24 hrs by two-fold serial dilution method; how it was run: as §1
[9] = test system: Staphylococcus epidermidis; experiment: Antimicrobial activity against extended spectrum beta-lactamases-producing methicillin-sensitive Staphylococcus epidermidis 10-13 after 18-24 hrs by two-fold serial dilution method; how it was run: as §1
[10] = test system: Staphylococcus epidermidis; experiment: Antimicrobial activity against extended spectrum beta-lactamases-producing methicillin-sensitive Staphylococcus epidermidis 10-15 after 18-24 hrs by two-fold serial dilution method; how it was run: as §1
Enterococcus faecalis [11] = experiment: Antimicrobial activity against Enterococcus faecalis 10-5 after 18-24 hrs by two-fold serial dilution method; how it was run: as §1
Enterococcus faecalis [12] = experiment: Antimicrobial activity against Enterococcus faecalis 10-6 after 18-24 hrs by two-fold serial dilution method; how it was run: as §1
Enterococcus faecalis [13] = experiment: Antimicrobial activity against Enterococcus faecalis 10-7 after 18-24 hrs by two-fold serial dilution method; how it was run: as §1
Enterococcus faecium [14] = experiment: Antimicrobial activity against Enterococcus faecium 10-5 after 18-24 hrs by two-fold serial dilution method; how it was run: as §1
Enterococcus faecium [15] = experiment: Antimicrobial activity against Enterococcus faecium 10-9 after 18-24 hrs by two-fold serial dilution method; how it was run: as §1
Streptococcus pneumoniae [16] = experiment: Antimicrobial activity against extended spectrum beta-lactamases-producing Streptococcus pneumoniae 10-1 after 18-24 hrs by two-fold serial dilution method; how it was run: as §1
Streptococcus pneumoniae [17] = experiment: Antimicrobial activity against extended spectrum beta-lactamases-producing Streptococcus pneumoniae 10-4 after 18-24 hrs by two-fold serial dilution method; how it was run: as §1
Escherichia coli [18] = experiment: Antimicrobial activity against Escherichia coli ATCC 25922 after 18-24 hrs by two-fold serial dilution method; how it was run: as §1
Escherichia coli [19] = experiment: Antimicrobial activity against Escherichia coli 10-1 after 18-24 hrs by two-fold serial dilution method; how it was run: as §1
Escherichia coli [20] = experiment: Antimicrobial activity against Escherichia coli 10-2 after 18-24 hrs by two-fold serial dilution method; how it was run: as §1
Escherichia coli [21] = experiment: Antimicrobial activity against extended spectrum beta-lactamases-producing Escherichia coli 10-2 after 18-24 hrs by two-fold serial dilution method; how it was run: as §1
Escherichia coli [22] = experiment: Antimicrobial activity against Escherichia coli 10-3 after 18-24 hrs by two-fold serial dilution method; how it was run: as §1
Escherichia coli [23] = experiment: Antimicrobial activity against extended spectrum beta-lactamases-producing Escherichia coli 10-3 after 18-24 hrs by two-fold serial dilution method; how it was run: as §1
Escherichia coli [24] = experiment: Antimicrobial activity against extended spectrum beta-lactamases-producing Escherichia coli 10-4 after 18-24 hrs by two-fold serial dilution method; how it was run: as §1
Klebsiella pneumoniae [25] = experiment: Antimicrobial activity against extended spectrum beta-lactamases-producing Klebsiella pneumoniae 10-1 after 18-24 hrs by two-fold serial dilution method; how it was run: as §1
Klebsiella pneumoniae [26] = experiment: Antimicrobial activity against Klebsiella pneumoniae 10-2 after 18-24 hrs by two-fold serial dilution method; how it was run: as §1
Klebsiella pneumoniae [27] = experiment: Antimicrobial activity against extended spectrum beta-lactamases-producing Klebsiella pneumoniae 10-2 after 18-24 hrs by two-fold serial dilution method; how it was run: as §1
Klebsiella pneumoniae [28] = experiment: Antimicrobial activity against Klebsiella pneumoniae 10-3 after 18-24 hrs by two-fold serial dilution method; how it was run: as §1
Klebsiella pneumoniae [29] = experiment: Antimicrobial activity against extended spectrum beta-lactamases-producing Klebsiella pneumoniae 10-3 after 18-24 hrs by two-fold serial dilution method; how it was run: as §1
Klebsiella pneumoniae [30] = experiment: Antimicrobial activity against Klebsiella pneumoniae 10-4 after 18-24 hrs by two-fold serial dilution method; how it was run: as §1
Pseudomonas aeruginosa [31] = experiment: Antimicrobial activity against Pseudomonas aeruginosa 10-12 after 18-24 hrs by two-fold serial dilution method; how it was run: as §1
Pseudomonas aeruginosa [32] = experiment: Antimicrobial activity against extended spectrum beta-lactamases-producing Pseudomonas aeruginosa 10-5 after 18-24 hrs by two-fold serial dilution method; how it was run: as §1
Pseudomonas aeruginosa [33] = experiment: Antimicrobial activity against extended spectrum beta-lactamases-producing Pseudomonas aeruginosa 10-9 after 18-24 hrs by two-fold serial dilution method; how it was run: as §1
Pseudomonas aeruginosa [34] = experiment: Antimicrobial activity against extended spectrum beta-lactamases-producing Pseudomonas aeruginosa 10-15 after 18-24 hrs by two-fold serial dilution method; how it was run: as §1
Pseudomonas aeruginosa [35] = experiment: Antimicrobial activity against extended spectrum beta-lactamases-producing Pseudomonas aeruginosa 10-18 after 18-24 hrs by two-fold serial dilution method; how it was run: as §1
Pseudomonas aeruginosa [36] = experiment: Antimicrobial activity against extended spectrum beta-lactamases-producing Pseudomonas aeruginosa 10-20 after 18-24 hrs by two-fold serial dilution method; how it was run: as §1

Structure (SMILES) | MIC (Staphylococcus aureus [1]) | MIC (Staphylococcus aureus [2]) | MIC (Staphylococcus aureus [3]) | MIC (Staphylococcus aureus [4]) | MIC (Staphylococcus aureus [5]) | MIC [6] | MIC [7] | MIC [8] | MIC [9] | MIC [10] | MIC (Enterococcus faecalis [11]) | MIC (Enterococcus faecalis [12]) | MIC (Enterococcus faecalis [13]) | MIC (Enterococcus faecium [14]) | MIC (Enterococcus faecium [15]) | MIC (Streptococcus pneumoniae [16]) | MIC (Streptococcus pneumoniae [17]) | MIC (Escherichia coli [18]) | MIC (Escherichia coli [19]) | MIC (Escherichia coli [20]) | other results
COc1cc(CO/N=C2\CN(c3nc4c(cc3F)c(=O)c(C(=O)O)cn4C3CC3)CC2CN)cc(Cl)c1OC.CS(=O)(=O)O (racemic) | < 0.008 µg/mL | 4 µg/mL | 0.25 µg/mL | 0.015 µg/mL | 0.015 µg/mL | 2 µg/mL | 0.25 µg/mL | 2 µg/mL | 0.015 µg/mL | 4 µg/mL | 0.25 µg/mL | 4 µg/mL | 2 µg/mL | 8 µg/mL | 16 µg/mL | 0.06 µg/mL | 0.03 µg/mL | 0.015 µg/mL | > 128 µg/mL | 16 µg/mL | MIC (Escherichia coli [21]): > 128 µg/mL; MIC (Escherichia coli [22]): 128 µg/mL; MIC (Escherichia coli [23]): > 128 µg/mL; MIC (Escherichia coli [24]): 16 µg/mL; MIC (Klebsiella pneumoniae [25]): > 128 µg/mL; MIC (Klebsiella pneumoniae [26]): 128 µg/mL; MIC (Klebsiella pneumoniae [27]): > 128 µg/mL; MIC (Klebsiella pneumoniae [28]): 8 µg/mL; MIC (Klebsiella pneumoniae [29]): > 128 µg/mL; MIC (Klebsiella pneumoniae [30]): > 128 µg/mL; MIC (Pseudomonas aeruginosa [31]): 16 µg/mL; MIC (Pseudomonas aeruginosa [32]): 16 µg/mL; MIC (Pseudomonas aeruginosa [33]): 16 µg/mL; MIC (Pseudomonas aeruginosa [34]): 32 µg/mL; MIC (Pseudomonas aeruginosa [35]): 16 µg/mL; MIC (Pseudomonas aeruginosa [36]): 8 µg/mL
CS(=O)(=O)O.Cc1ccc(CO/N=C2\CN(c3nc4c(cc3F)c(=O)c(C(=O)O)cn4C3CC3)CC2CN)cc1C (racemic) | 0.008 µg/mL | 2 µg/mL | 0.25 µg/mL | 0.06 µg/mL | < 0.008 µg/mL | 1 µg/mL | 1 µg/mL | 0.25 µg/mL | 8 µg/mL | 1 µg/mL | 0.5 µg/mL | 4 µg/mL | 4 µg/mL | 8 µg/mL | 8 µg/mL | 0.125 µg/mL | 0.5 µg/mL | 0.015 µg/mL | 64 µg/mL | 8 µg/mL | MIC (Escherichia coli [21]): > 128 µg/mL; MIC (Escherichia coli [22]): 8 µg/mL; MIC (Escherichia coli [23]): > 128 µg/mL; MIC (Escherichia coli [24]): 8 µg/mL; MIC (Klebsiella pneumoniae [25]): > 128 µg/mL; MIC (Klebsiella pneumoniae [26]): > 128 µg/mL; MIC (Klebsiella pneumoniae [27]): > 128 µg/mL; MIC (Klebsiella pneumoniae [28]): 8 µg/mL; MIC (Klebsiella pneumoniae [29]): > 128 µg/mL; MIC (Klebsiella pneumoniae [30]): > 128 µg/mL; MIC (Pseudomonas aeruginosa [31]): 4 µg/mL; MIC (Pseudomonas aeruginosa [32]): 4 µg/mL; MIC (Pseudomonas aeruginosa [33]): 4 µg/mL; MIC (Pseudomonas aeruginosa [34]): 8 µg/mL; MIC (Pseudomonas aeruginosa [35]): 16 µg/mL; MIC (Pseudomonas aeruginosa [36]): 8 µg/mL
